Activity calls are given as the source filed them. The rule behind the calls is not given here.
Assays:
184B5 [1] = assay: Cytotoxicity against human 184B5 cells assessed as growth inhibition after 48 hrs by SRB assay; type: cell-based; conditions: 184B5, 48 h
Method in brief: (§1)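 Cells seeded at 5000–10,000 per well and exposed continuously for 48 h to seven concentrations ([…]). DMSO stocks were diluted in medium, final DMSO ≤0.1%, and matched DMSO medium served as the negative control. Viable cell mass was read by SRB. IC50 is the concentration giving 50% growth decrease versus control. Values are the mean of triplicates from at least two independent experiments.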

MCF7 [2] = assay: Cytotoxicity against human MCF7 cells assessed as growth inhibition after 48 hrs by SRB assay; type: functional, cell-based; conditions: MCF7, 48 h; method in brief: as §1
MDA-MB-231 [3] = assay: Cytotoxicity against human MDA-MB-231 cells assessed as growth inhibition after 48 hrs by SRB assay; type: functional, cell-based; conditions: MDA-MB-231, 48 h; method in brief: as §1
MDA-MB-468 [4] = assay: Cytotoxicity against human MDA-MB-468 cells assessed as growth inhibition after 48 hrs by SRB assay; type: functional, cell-based; conditions: MDA-MB-468, 48 h; method in brief: as §1
[5] = Selectivity index, ratio of IC50 for human MCF10A cells to IC50 for human MCF7 cells; type: toxicity; conditions: MCF10A cells versus MCF7 cells, read-out: Ratio IC50
MDA-MB-231 [6] = assay: Effect on Bcl-XL levels in human MDA-MB-231 cells at 6 uM after 24 to 72 hrs by Western blot method; type: functional, cell-based
MDA-MB-231 [7] = assay: Induction of apoptosis in human MDA-MB-231 cells assessed as increase in cytochrome c levels in mitochondria at 6 uM after 24 to 72 hrs by Western blot method; type: functional, cell-based
MDA-MB-468 [8] = assay: Anticlonogenic activity against human MDA-MB-468 cells at 3.5 uM after 12 days; type: functional, cell-based
MDA-MB-231 [9] = assay: Induction of apoptosis in human MDA-MB-231 cells assessed as upregulation of Bad expression at 6 uM after 24 to 72 hrs by Western blot method; type: functional, cell-based
MDA-MB-231 [10] = assay: Induction of apoptosis in human MDA-MB-231 cells at 6 uM after 24 hrs by TUNEL assay; type: functional, cell-based
MDA-MB-231 [11] = assay: Induction of apoptosis in human MDA-MB-231 cells assessed as downregulation of Bcl-2 expression at 6 uM after 24 to 72 hrs by Western blot method; type: functional, cell-based
[12] = Selectivity index, ratio of IC50 for human MCF10A cells to IC50 for human MDA-MB-231 cells; type: toxicity; conditions: MCF10A cells versus MDA-MB-231 cells, read-out: Ratio IC50
MDA-MB-231 [13] = assay: Induction of apoptosis in human MDA-MB-231 cells assessed as increase in PARP cleavage at 6 uM after 24 hrs by Western blot method; type: functional, cell-based
MDA-MB-231 [14] = assay: Induction of apoptosis in human MDA-MB-231 cells assessed as change in cell morphology at 6 uM after 24 hrs by acridine orange/ethidium bromide staining-based confocal microscopic method; type: functional
MCF7 [15] = assay: Anticlonogenic activity against human MCF7 cells at 3.5 uM after 12 days; type: functional, cell-based
MDA-MB-231 [16] = assay: Cell cycle arrest in human MDA-MB-231 cells assessed as accumulation at sub-G1 phase at 6 uM after 48 hrs by flow cytometric method; type: functional, cell-based
184B5 [17] = assay: Cell cycle arrest in human 184B5 cells assessed as accumulation at sub-G1 phase at 6 uM after 48 hrs by flow cytometric method; type: ADME, cell-based; conditions: 184b5, 48 h
MDA-MB-231 [18] = assay: Induction of apoptosis in human MDA-MB-231 cells assessed as upregulation of Bax expression at 6 uM after 24 to 72 hrs by Western blot method; type: functional, cell-based
MCF-10A = assay: Cytotoxicity against human MCF10A cells assessed as growth inhibition after 48 hrs by SRB assay; type: cell-based; method in brief: as §1
MCF7 [19] = assay: Induction of apoptosis in human MCF7 cells assessed as upregulation of Bad expression at 4 to 6 uM after 48 hrs by Western blot method; type: functional, cell-based
MCF7 [20] = assay: Induction of apoptosis in human MCF7 cells at 6 uM after 24 hrs by TUNEL assay; type: functional, cell-based
HeLa = assay: Anticlonogenic activity against human HeLa cells at 3.5 uM after 12 days; type: functional, cell-based

COc1ccc2nc3cc(Cl)ccc3c(NCCCN3C(=O)CSC3c3ccnc4ccccc34)c2c1 (stereo not given)
IC50 (184B5 [1]): 13.1 µM
IC50 (MCF7 [2]): 6.55 µM
IC50 (MDA-MB-231 [3]): 3.7 µM
IC50 (MDA-MB-468 [4]): 6.64 µM

COc1ccc2nc3cc(Cl)ccc3c(NCCCN3C(=O)CSC3c3c(F)cccc3Cl)c2c1 (stereo not given)
IC50 (184B5 [1]): 8.07 µM
IC50 (MCF7 [2]): 3.04 µM
IC50 (MDA-MB-231 [3]): 2.12 µM
IC50 (MDA-MB-468 [4]): 3.96 µM

COc1ccc2nc3cc(Cl)ccc3c(NCCCN3C(=O)CSC3c3ccc(C)cc3)c2c1 (stereo not given)
IC50 (184B5 [1]): 7.98 µM
IC50 (MCF7 [2]): 3.26 µM
IC50 (MDA-MB-231 [3]): 2.93 µM
IC50 (MDA-MB-468 [4]): 3.59 µM

COc1ccc2nc3cc(Cl)ccc3c(NCCCN3C(=O)CSC3c3ccc(F)cc3F)c2c1 (stereo not given)
IC50 (184B5 [1]): 4.14 µM
IC50 (MCF7 [2]): 2.97 µM
IC50 (MDA-MB-231 [3]): 1.8 µM
IC50 (MDA-MB-468 [4]): 4.15 µM

COc1ccc2nc3cc(Cl)ccc3c(NCCCN3C(=O)CSC3c3ccc(Br)cc3)c2c1 (stereo not given)
IC50 (184B5 [1]): 4.88 µM
IC50 (MCF7 [2]): 3.71 µM
IC50 (MDA-MB-231 [3]): 3.74 µM
IC50 (MDA-MB-468 [4]): 3.68 µM

COc1ccc2nc3cc(Cl)ccc3c(NCCCN3C(=O)CSC3c3ccc(N(c4ccccc4)c4ccccc4)cc3)c2c1 (stereo not given)
IC50 (184B5 [1]): 17.8 µM
IC50 (MCF7 [2]): 10.4 µM
IC50 (MDA-MB-231 [3]): 17.6 µM
IC50 (MDA-MB-468 [4]): 14.4 µM

COc1ccc2nc3cc(Cl)ccc3c(NCCCN3C(=O)CSC3c3ccco3)c2c1 (stereo not given)
IC50 (184B5 [1]): 13.4 µM
IC50 (MCF7 [2]): 4.78 µM
IC50 (MDA-MB-231 [3]): 1.97 µM
IC50 (MDA-MB-468 [4]): 5.58 µM

COc1ccc2nc3cc(Cl)ccc3c(NCCCN3C(=O)CSC3c3ccc(F)cc3)c2c1 (stereo not given)
IC50 (184B5 [1]): 12.1 µM
IC50 (MCF7 [2]): 3.07 µM
IC50 (MDA-MB-231 [3]): 1.89 µM
IC50 (MDA-MB-468 [4]): 4.26 µM

COc1ccc2nc3cc(Cl)ccc3c(NCCCN3C(=O)CSC3c3ccc(N(C)C)cc3)c2c1 (stereo not given)
IC50 (184B5 [1]): 16.4 µM
IC50 (MCF7 [2]): 3.78 µM
IC50 (MDA-MB-231 [3]): 4.25 µM
IC50 (MDA-MB-468 [4]): 3.32 µM

COc1ccc2nc3cc(Cl)ccc3c(NCCCN3C(=O)CSC3c3ccc[nH]3)c2c1 (stereo not given)
IC50 (184B5 [1]): 18.4 µM
IC50 (MCF7 [2]): 10.6 µM
IC50 (MDA-MB-231 [3]): 6.4 µM
IC50 (MDA-MB-468 [4]): 4.52 µM

COc1ccc2nc3cc(Cl)ccc3c(NCCCN3C(=O)CSC3c3ccccc3Cl)c2c1 (stereo not given)
IC50 (184B5 [1]): 13.2 µM
IC50 (MCF7 [2]): 3.87 µM
IC50 (MDA-MB-231 [3]): 3.85 µM
IC50 (MDA-MB-468 [4]): 3.89 µM

COc1ccc2nc3cc(Cl)ccc3c(NCCCN3C(=O)CSC3c3ccncc3)c2c1 (stereo not given)
IC50 (184B5 [1]): 16.8 µM
IC50 (MCF7 [2]): 2.27 µM
IC50 (MDA-MB-231 [3]): 1.11 µM
IC50 (MDA-MB-468 [4]): 5.1 µM

COc1ccc2nc3cc(Cl)ccc3c(NCCCN3C(=O)CSC3c3ccc(Cl)cc3)c2c1 (stereo not given)
IC50 (184B5 [1]): 4.58 µM
IC50 (MCF7 [2]): 3.96 µM
IC50 (MDA-MB-231 [3]): 3.73 µM
IC50 (MDA-MB-468 [4]): 4.19 µM

COc1ccc2nc3cc(Cl)ccc3c(NCCCN3C(=O)CSC3C3CCCCC3)c2c1 (stereo not given)
IC50 (184B5 [1]): 3.14 µM
IC50 (MCF7 [2]): 3.81 µM
IC50 (MDA-MB-231 [3]): 3.86 µM
IC50 (MDA-MB-468 [4]): 3.75 µM

COc1ccc2nc3cc(Cl)ccc3c(NCCCN3C(=O)CSC3c3ccccc3F)c2c1 (stereo not given)
IC50 (184B5 [1]): 8.16 µM
IC50 (MCF7 [2]): 2.93 µM
IC50 (MDA-MB-231 [3]): 1.95 µM
IC50 (MDA-MB-468 [4]): 3.91 µM

COc1ccc2nc3cc(Cl)ccc3c(NCCCN3C(=O)CSC3c3ccccc3)c2c1 (stereo not given)
IC50 (184B5 [1]): 8.06 µM
IC50 (MCF7 [2]): 3.23 µM
IC50 (MDA-MB-231 [3]): 3.55 µM
IC50 (MDA-MB-468 [4]): 2.54 µM

COc1ccc2nc3cc(Cl)ccc3c(NCCCN3C(=O)CSC3c3ccc(Cl)cc3Cl)c2c1 (stereo not given)
IC50 (184B5 [1]): 7.22 µM
IC50 (MCF7 [2]): 4.1 µM
IC50 (MDA-MB-231 [3]): 4.05 µM
IC50 (MDA-MB-468 [4]): 4.15 µM

COc1ccc2nc3cc(Cl)ccc3c(NCCCN3C(=O)CSC3c3cccs3)c2c1 (stereo not given)
IC50 (184B5 [1]): 18 µM
IC50 (MCF7 [2]): 3.31 µM
IC50 (MDA-MB-231 [3]): 6.76 µM
IC50 (MDA-MB-468 [4]): 4.61 µM

COc1ccc2nc3cc(Cl)ccc3c(NCCCN3C(=O)CSC3c3ccccc3[N+](=O)[O-])c2c1 (stereo not given)
IC50 (184B5 [1]): 30.2 µM
IC50 (MCF7 [2]): 3.68 µM
IC50 (MDA-MB-231 [3]): 4.16 µM
IC50 (MDA-MB-468 [4]): 3.2 µM

COc1ccc2nc3cc(Cl)ccc3c(NCCCN3C(=O)CSC3c3c(F)cccc3F)c2c1 (stereo not given)
IC50 (184B5 [1]): 16.2 µM
selectivity ratio [5]: 14.7
Activity (MDA-MB-231 [6]): inactive
Activity (MDA-MB-231 [7]): Active
Activity (MDA-MB-468 [8]): Active
Activity (MDA-MB-231 [9]): Active
Activity (MDA-MB-231 [10]): Active
Activity (MDA-MB-231 [11]): Active
IC50 (MCF7 [2]): 1.24 µM
selectivity ratio [12]: 7.6
Activity (MDA-MB-231 [13]): Active
IC50 (MDA-MB-231 [3]): 1.92 µM
Activity (MDA-MB-231 [14]): Active
Activity (MCF7 [15]): Active
IC50 (MDA-MB-468 [4]): 2.4 µM
Activity (MDA-MB-231 [16]): Active
Activity (184B5 [17]): Non-Toxic
Activity (MDA-MB-231 [18]): Active
IC50 (MCF-10A): 18.2 µM
Activity (MCF7 [19]): Active
Activity (MCF7 [20]): Active
Activity (HeLa): Active

COc1ccc2nc3cc(Cl)ccc3c(NCCCN3C(=O)CSC3c3ccccc3Br)c2c1 (stereo not given)
IC50 (184B5 [1]): 21.6 µM
IC50 (MCF7 [2]): 4 µM
IC50 (MDA-MB-231 [3]): 3.63 µM
IC50 (MDA-MB-468 [4]): 4.38 µM

COc1ccc2nc3cc(Cl)ccc3c(NCCCN3C(=O)CSC3c3c(Cl)cccc3Cl)c2c1 (stereo not given)
IC50 (184B5 [1]): 28.3 µM
IC50 (MCF7 [2]): 4.01 µM
IC50 (MDA-MB-231 [3]): 3.98 µM
IC50 (MDA-MB-468 [4]): 4.04 µM

COc1ccc2nc3cc(Cl)ccc3c(NCCCN3C(=O)CSC3c3ccc([N+](=O)[O-])cc3)c2c1 (stereo not given)
IC50 (184B5 [1]): 17.8 µM
IC50 (MCF7 [2]): 4.36 µM
IC50 (MDA-MB-231 [3]): 3.86 µM
IC50 (MDA-MB-468 [4]): 4.87 µM
